The source of these data is ChEMBL document CHEMBL4715819, “Bicyclic Helical Peptides as Dual Inhibitors Selective for Bcl2A1 and Mcl-1 Proteins” (J Med Chem, 2018).

The target of assay [1] is T1, Bcl-2-related protein A1 (Homo sapiens, UniProt Q16548).
T1 sequence (Q16548 whole entry): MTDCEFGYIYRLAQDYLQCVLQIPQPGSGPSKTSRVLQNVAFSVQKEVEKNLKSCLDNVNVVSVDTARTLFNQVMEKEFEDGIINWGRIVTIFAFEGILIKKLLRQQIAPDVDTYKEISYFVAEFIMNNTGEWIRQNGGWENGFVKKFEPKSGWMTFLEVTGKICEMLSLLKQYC
In words: Binding affinity to human Bcl2A1 incubated for 2 hrs by FBid based competitive FP assay.

Assay [2] has as its target T2, Induced myeloid leukemia cell differentiation protein Mcl-1 (Homo sapiens, UniProt Q07820). In words: Binding affinity to human Mcl1 incubated for 2 hrs by FBid based competitive FP assay.
The target of assay [3] is T1, Bcl-2-related protein A1. In words: Covalent binding affinity to human Bcl2A1 by FBid based FP assay.
For assay [4], the target named is T3, Bcl-2-related protein A1 (Homo sapiens) (UniProt Q16548).
T3 sequence (whole entry): T1 sequence (Q16548 whole entry)
In words: Covalent binding affinity to human Bcl2A1 assessed as inactivation constant by FBid based FP assay.

Assay [5] concerns the target T3, Bcl-2-related protein A1 (Homo sapiens). In words: Covalent binding affinity to human Bcl2A1 assessed as Kinact/Ki ratio by FBid based FP assay.
Assay [6] shares this target. In words: Covalent binding affinity to Bcl2A1 in human U937 cells at 0.1 to 50 uM incubated for 24 hrs by Western blot analysis. As to conditions: U-937, dose 0.1-50 µM.
For another assay, the system named is SK-MEL-28. In words: Cytotoxicity in human SK-MEL-28 cells assessed as reduction in cell viability incubated for 48 hrs by MTT assay. Type of assay: functional, cell-based. To be noted: SK-MEL-28, 48 h. An outline of the steps:
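SK-MEL-28 cells grown in DMEM with 10% FBS and penicillin/streptomycin. Peptide applied over a concentration series for 48 h. Viability read by MTT, and IC50 taken from the dose–response.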
Background: Formazan colour is commonly taken as a measure of viable cells.

Assay [7] deals with T4, Bcl-2-like protein 2 (Homo sapiens) (UniProt Q92843).
T4 sequence (whole entry): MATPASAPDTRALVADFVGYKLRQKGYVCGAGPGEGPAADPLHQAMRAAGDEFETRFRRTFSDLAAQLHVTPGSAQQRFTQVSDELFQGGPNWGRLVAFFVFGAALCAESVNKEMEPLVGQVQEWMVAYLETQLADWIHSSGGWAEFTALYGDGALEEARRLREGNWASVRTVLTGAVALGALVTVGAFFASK
In words: Binding affinity to human Bcl-w incubated for 2 hrs by FBid based competitive FP assay.

Assay [8] addresses Bcl-2-like protein 1 (Homo sapiens) (UniProt Q07817). In words: Binding affinity to human Bcl-xL incubated for 2 hrs by FBid based competitive FP assay.
The target of assay [9] is Apoptosis regulator Bcl-2 (Homo sapiens) (UniProt P10415). In words: Binding affinity to human Bcl2 incubated for 2 hrs by FBid based competitive FP assay.
Sequence of Apoptosis regulator Bcl-2 (Homo sapiens) (P10415 whole entry): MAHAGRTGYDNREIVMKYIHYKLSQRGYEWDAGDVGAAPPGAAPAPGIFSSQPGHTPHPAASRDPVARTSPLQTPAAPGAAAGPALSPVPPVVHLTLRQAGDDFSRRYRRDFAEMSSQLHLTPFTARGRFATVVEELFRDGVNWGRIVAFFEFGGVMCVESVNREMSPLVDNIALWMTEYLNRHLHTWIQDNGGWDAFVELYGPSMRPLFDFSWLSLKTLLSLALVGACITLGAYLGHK
Assay [10] addresses T3, Bcl-2-related protein A1 (Homo sapiens). In words: Covalent binding affinity to human Bcl2A1 incubated for 2 hrs by SDS-PAGE electrophoresis.
For assay [11] the target is unchanged. In words: Covalent binding affinity to human Bcl2A1 incubated for 2 hrs by in presence of trypsin by MS/MS analysis. An outline of the steps:
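A1 at 1 μM incubated with peptide at 10 μM, 2 h, in pH 7.2 buffer. Intact conjugate mass checked by MS. The conjugate gel band was trypsin-digested and the Cys55-bearing A1 fragment with bound peptide identified by mass spectrometry.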

The target in assay [12] is T2, Induced myeloid leukemia cell differentiation protein Mcl-1. In words: Binding affinity to human Mcl1 by FBid based FP assay.

Active and inactive are the calls of the source. The rule behind the calls is not given here. Positions of bridges follow the written chain, without caps; N, C: chain ends. Non-standard residues stand in square brackets, D forms with d. Residues, ends and D or L forms follow the SMILES beside them. ξ: configuration not given here. *: point of attachment. S5 = C=CCCC[C@](C)(N)C(=O)O; Acryloyl = C=CC(=O)*; Propionyl = CCC(=O)*; ξDap = NCC(N)C(=O)O

T2 sequence (Q07820 whole entry): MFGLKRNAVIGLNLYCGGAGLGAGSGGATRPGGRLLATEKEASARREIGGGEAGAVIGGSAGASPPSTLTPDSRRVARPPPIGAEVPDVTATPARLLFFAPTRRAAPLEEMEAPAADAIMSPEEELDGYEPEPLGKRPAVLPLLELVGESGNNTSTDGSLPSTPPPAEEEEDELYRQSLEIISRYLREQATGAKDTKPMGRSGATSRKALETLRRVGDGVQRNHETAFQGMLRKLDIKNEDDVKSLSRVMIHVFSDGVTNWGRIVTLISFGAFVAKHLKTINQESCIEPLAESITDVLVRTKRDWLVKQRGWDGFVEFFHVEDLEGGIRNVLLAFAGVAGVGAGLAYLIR
Sequence of Bcl-2-like protein 1 (Homo sapiens) (Q07817 whole entry): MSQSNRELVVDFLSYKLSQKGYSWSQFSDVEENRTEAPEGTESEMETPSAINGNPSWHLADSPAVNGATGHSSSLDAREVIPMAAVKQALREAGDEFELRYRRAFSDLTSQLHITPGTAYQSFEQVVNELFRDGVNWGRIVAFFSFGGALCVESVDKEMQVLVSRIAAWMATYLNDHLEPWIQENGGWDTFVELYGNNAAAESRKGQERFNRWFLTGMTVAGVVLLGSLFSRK

For the compound `C=CC(=O)NCC(NC(=O)[C@@H](NC(C)=O)[C@@H](C)CC)C(=O)N[C@H](C(=O)N[C@@H](C)C(=O)N[C@@H](CCC(N)=O)C(=O)N[C@@H](CCC(=O)O)C(=O)N[C@@H](CC(C)C)C(=O)N[C@@H](CCCNC(=N)N)C(=O)N[C@@]1(C)CCC/C=C/CCC[C@@](C)(C(=O)N[C@@H](Cc2ccccc2)C(=O)N[C@@H](CC(N)=O)C(=O)N[C@@H](C)C(=O)N[C@@H](Cc2ccc(O)cc2)C(=O)N[C@@H](Cc2ccc(O)cc2)C(=O)N[C@@H](C)C(=O)N[C@@H](CCCNC(=N)N)C(=O)N[C@@H](CCCNC(=N)N)C(N)=O)NC(=O)[C@H](CC(=O)O)NC(=O)CNC(=O)[C@H]([C@@H](C)CC)NC1=O)[C@@H](C)CC` (stereo partly drawn), the IC50 is 0.0135 µM on Bcl-2-related protein A1 [1] and 0.0345 µM in assay [2]. The Ki at Bcl-2-related protein A1 [3] came out at 0.0816 µM. In assay [4], the Kinact is 0.00239 s⁻¹. In addition, the Ratio in [5] is 30 mM⁻¹ s⁻¹. Besides, in assay [6], the outcome was Active.

As for `CC[C@H](C)[C@H](NC(C)=O)C(=O)N[C@@H](Cc1c[nH]c2ccccc12)C(=O)N[C@H](C(=O)N[C@@H](C)C(=O)N[C@@H](CCC(N)=O)C(=O)N[C@@H](CCC(=O)O)C(=O)N[C@@H](CC(C)C)C(=O)N[C@@H](CCCNC(=N)N)C(=O)N[C@@]1(C)CCC/C=C/CCC[C@@](C)(C(=O)N[C@@H](Cc2ccccc2)C(=O)N[C@@H](CC(N)=O)C(=O)N[C@@H](C)C(=O)N[C@@H](Cc2ccc(O)cc2)C(=O)N[C@@H](Cc2ccc(O)cc2)C(=O)N[C@@H](C)C(=O)N[C@@H](CCCNC(=N)N)C(=O)N[C@@H](CCCNC(=N)N)C(N)=O)NC(=O)[C@H](CC(=O)O)NC(=O)CNC(=O)[C@H]([C@@H](C)CC)NC1=O)[C@@H](C)CC`, the IC50 in the assay on SK-MEL-28 was found to be 15.7 µM.

Regarding `C=CC(=O)NCC(NC(=O)[C@@H](NC(C)=O)[C@@H](C)CC)C(=O)N[C@H](C(=O)N[C@@H](C)C(=O)N[C@@H](CCC(N)=O)C(=O)N[C@@H](CCC(=O)O)C(=O)N[C@@H](CC(C)C)C(=O)N[C@@H](CCCNC(=N)N)C(=O)N[C@@]1(C)CCC/C=C/CCC[C@@](C)(C(=O)N[C@@H](Cc2ccccc2)C(N)=O)NC(=O)[C@H](CC(=O)O)NC(=O)CNC(=O)[C@H]([C@@H](C)CC)NC1=O)[C@@H](C)CC` (stereo partly drawn) (Ac-I[ξDap](Acryloyl)IAQELR[S5]IGD[S5]F-NH2; staple (E) 9-13), the 50% inhibitory concentration (IC50) was found to be 0.0546 µM on Bcl-2-related protein A1 [1] and 0.162 µM in assay [2]. Besides, the outcome in [7], in assay [8] and in assay [9] was inactive. Besides, on Bcl-2-related protein A1 [3], the Ki worked out at 0.175 µM. The Kinact in [4] turned out to be 0.00159 s⁻¹. For the same compound, the Ratio in assay [5] is 9 mM⁻¹ s⁻¹. In addition, in assay [6], the outcome was Active.

In the case of `C=CC(=O)NCC1NC(=O)[C@@H](NC(C)=O)CCCCNC(=O)C[C@@H](C(=O)N[C@@H](CCC(=O)O)C(=O)N[C@@H](CC(C)C)C(=O)N[C@@H](CCCNC(=N)N)C(=O)N[C@H]2CCCCNC(=O)C[C@@H](C(=O)N[C@@H](Cc3ccccc3)C(N)=O)NC(=O)[C@H](CC(=O)O)NC(=O)CNC(=O)[C@H]([C@@H](C)CC)NC2=O)NC(=O)[C@H](C)NC(=O)[C@H]([C@@H](C)CC)NC1=O` (stereo partly drawn) (Ac-K[ξDap](Acryloyl)IADELRKIGDDF-NH2; lactam 1-5, 9-13), the figures for the half-inhibitory concentration (IC50) (at Bcl-2-related protein A1 [1]; in [2]) were 0.0065 µM and 0.048 µM, respectively. In addition, the outcome in assay [7], in assay [8] and in assay [9] was inactive. The same compound displayed a Ki on Bcl-2-related protein A1 [3] of 0.0305 µM. The Kinact in [4] amounted to 0.00349 s⁻¹. Moreover, the Ratio in assay [5] is 118 mM⁻¹ s⁻¹. Moreover, the outcome in assay [6] was Active.

Turning to `C=CC(=O)NCC1NC(=O)[C@@H](NC(C)=O)CCCCNC(=O)C[C@@H](C(=O)N[C@@H](CCC(=O)O)C(=O)N[C@@H](CC(C)C)C(=O)N[C@@H](CCCNC(=N)N)C(=O)N[C@@]2(C)CCC/C=C/CCC[C@@](C)(C(=O)N[C@@H](Cc3ccccc3)C(N)=O)NC(=O)[C@H](CC(=O)O)NC(=O)CNC(=O)[C@H]([C@@H](C)CC)NC2=O)NC(=O)[C@H](C)NC(=O)[C@H]([C@@H](C)CC)NC1=O` (stereo partly drawn) (Ac-K[ξDap](Acryloyl)IADELR[S5]IGD[S5]F-NH2; lactam 1-5; staple (E) 9-13), the results for the IC50 (on Bcl-2-related protein A1 [1]; in [2]) were 0.0204 µM and 0.108 µM, respectively. Further, the result in assay [7], in [8] and in assay [9] was inactive. The same compound had a Ki at Bcl-2-related protein A1 [3] of 0.0467 µM. Further, in assay [4], the Kinact was determined as 0.00231 s⁻¹. Also, the Ratio in [5] worked out at 54 mM⁻¹ s⁻¹. Also, in assay [6], the outcome was Active.

In the case of `C=CC(=O)NCC1NC(=O)[C@@](C)(NC(C)=O)CCC/C=C/CCC[C@@](C)(C(=O)N[C@@H](CCC(=O)O)C(=O)N[C@@H](CC(C)C)C(=O)N[C@@H](CCCNC(=N)N)C(=O)N[C@H]2CCCCNC(=O)C[C@@H](C(=O)N[C@@H](Cc3ccccc3)C(N)=O)NC(=O)[C@H](CC(=O)O)NC(=O)CNC(=O)[C@H]([C@@H](C)CC)NC2=O)NC(=O)[C@H](C)NC(=O)[C@H]([C@@H](C)CC)NC1=O` (stereo partly drawn) (Ac-[S5][ξDap](Acryloyl)IA[S5]ELRKIGDDF-NH2; staple (E) 1-5; lactam 9-13), the concentration for half-maximal inhibition (IC50) on Bcl-2-related protein A1 [1] was 0.0066 µM; in assay [2] it was 0.0292 µM. The result in assay [7], in [8] and in assay [9] was inactive. In addition, the Ki at Bcl-2-related protein A1 [3] amounted to 0.01 µM. Also, the Kinact in assay [4] was 0.00367 s⁻¹. In addition, the Ratio in assay [5] was 399 mM⁻¹ s⁻¹. The outcome in [10], in assay [11] and in assay [6] was Active.

With `C=CC(=O)NCC1NC(=O)[C@@](C)(NC(C)=O)CCC/C=C/CCC[C@@](C)(C(=O)N[C@@H](CCC(=O)O)C(=O)N[C@@H](CC(C)C)C(=O)N[C@@H](CCCNC(=N)N)C(=O)N[C@@]2(C)CCC/C=C/CCC[C@@](C)(C(=O)N[C@@H](Cc3ccccc3)C(N)=O)NC(=O)[C@H](CC(=O)O)NC(=O)CNC(=O)[C@H]([C@@H](C)CC)NC2=O)NC(=O)[C@H](C)NC(=O)[C@H]([C@@H](C)CC)NC1=O` (stereo partly drawn) (Ac-[S5][ξDap](Acryloyl)IA[S5]ELR[S5]IGD[S5]F-NH2; staple (E) 1-5, 9-13), the values for the IC50 (at Bcl-2-related protein A1 [1]; in [2]) were 0.0134 µM and 0.0516 µM, respectively. For the same compound, the result in assay [7], in assay [8] and in assay [9] was inactive. The same compound returned a Ki on Bcl-2-related protein A1 [3] of 0.133 µM. Besides, the Kinact in assay [4] turned out to be 0.00224 s⁻¹. The Ratio in assay [5] stood at 16.2 mM⁻¹ s⁻¹. The result in assay [6] was Active.

On to `C=CC(=O)NCC1NC(=O)[C@@](C)(NC(C)=O)CCC/C=C/CCC[C@@](C)(C(=O)N[C@@H](CC(C)C)C(=O)N[C@@H](CC(C)C)C(=O)N[C@@H](CCCNC(=N)N)C(=O)N[C@H]2CCCCNC(=O)C[C@@H](C(=O)N[C@@H](Cc3ccccc3)C(N)=O)NC(=O)[C@H](CC(=O)O)NC(=O)CNC(=O)[C@H]([C@@H](C)CC)NC2=O)NC(=O)[C@H](C)NC(=O)[C@H]([C@@H](C)CC)NC1=O` (stereo partly drawn) (Ac-[S5][ξDap](Acryloyl)IA[S5]LLRKIGDDF-NH2; staple (E) 1-5; lactam 9-13), for which, in assay [4], the outcome was Active.

For the compound `CCC(=O)NCC1NC(=O)[C@@](C)(NC(C)=O)CCC/C=C/CCC[C@@](C)(C(=O)N[C@@H](CCC(=O)O)C(=O)N[C@@H](CC(C)C)C(=O)N[C@@H](CCCNC(=N)N)C(=O)N[C@H]2CCCCNC(=O)C[C@@H](C(=O)N[C@@H](Cc3ccccc3)C(N)=O)NC(=O)[C@H](CC(=O)O)NC(=O)CNC(=O)[C@H]([C@@H](C)CC)NC2=O)NC(=O)[C@H](C)NC(=O)[C@H]([C@@H](C)CC)NC1=O` (stereo partly drawn) (Ac-[S5][ξDap](Propionyl)IA[S5]ELRKIGDDF-NH2; staple (E) 1-5; lactam 9-13), the outcome in assay [10] and in assay [6] was inactive. Further, the outcome in [12] was Active.

Usually IC50 stands for the midpoint of a concentration-inhibition curve.
